Laboratory results from ChEMBL document CHEMBL3862007, “Synthesis and antimicrobial activity of small cationic amphipathic aminobenzamide marine natural product mimics and evaluation of relevance against clinical isolates including ESBL-CARBA producing multi-resistant bacteria” (Bioorg Med Chem, 2016).

Experiments:
[1] = test system: Staphylococcus aureus; test: Antibacterial activity against Staphylococcus aureus ATCC 9144 after 48 hrs by microdilution method; type: functional; settings: ATCC 9144, 48 h
[2] = Antibacterial activity against methicillin-resistant Staphylococcus epidermidis RP62A CCUG 31568 (ATCC 35984) after 48 hrs by microdilution method; type: functional
Procedure, shortened: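 Broth microdilution MIC against the reference-strain panel. Compounds were supplied as HCl salts for aqueous solubility in the test medium. Precipitation in the test buffer is flagged at higher concentrations.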

[3] = test system: Bacillus subtilis; test: Antibacterial activity against Bacillus subtilis 168 ATCC 23857 after 48 hrs by microdilution method; type: functional; settings: subsp. subtilis str. 168 ATCC 23857, 48 h
[4] = test system: Corynebacterium glutamicum; test: Antibacterial activity against Corynebacterium glutamicum ATCC 13032 after 48 hrs by microdilution method; type: functional; settings: ATCC 13032, 48 h
[5] = test system: Escherichia coli; test: Antibacterial activity against Escherichia coli ATCC 25922 after 48 hrs by microdilution method; type: functional; settings: ATCC 25922, 48 h
[6] = test system: Pseudomonas aeruginosa; test: Antibacterial activity against Pseudomonas aeruginosa PAO1 DSM 19880 (ATCC 15692) after 48 hrs by microdilution method; type: functional
[7] = Hemolytic activity in human RBC after 1 hr; type: ADME, cell-based; settings: Erythrocyte
[8] = Selectivity index, ratio of hemolytic EC50 for human RBC to MIC for Staphylococcus aureus ATCC 9144
[9] = Aqueous solubility of the compound; type: physicochemical; settings: buffer
[10] = test system: Staphylococcus aureus; test: Antibacterial activity against Staphylococcus aureus clinical isolate after 24 hrs by microdilution method; type: functional
[11] = test system: Enterococcus sp.; test: Antibacterial activity against Enterococcus sp. clinical isolate after 24 hrs by microdilution method; type: functional
[12] = test system: Escherichia coli; test: Antibacterial activity against Escherichia coli clinical isolate after 24 hrs by microdilution method; type: functional
[13] = test system: Pseudomonas aeruginosa; test: Antibacterial activity against Pseudomonas aeruginosa clinical isolate after 24 hrs by microdilution method; type: functional
[14] = test system: Klebsiella pneumoniae; test: Antibacterial activity against Klebsiella pneumoniae clinical isolate after 24 hrs by microdilution method; type: functional
[15] = test system: Bacillus subtilis; test: Membranolytic activity in Bacillus subtilis 168 ATCC 23857 carrying pCSS962 plasmid measured every second for 30 secs by luciferase reporter assay; type: functional; settings: subsp. subtilis str. 168 ATCC 23857
Procedure, shortened: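 B. subtilis 168 carrying pCSS962 (luciferase-expressing) was added as a suspension already containing D-luciferin, with luminescence read in real time up to 120 s. Water served as the untreated control. Chlorhexidine was added to all samples at 30 s as a membranolytic control. Fold induction is the peak sample luminescence over the water-control maximum after chlorhexidine, from two independent experiments.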

Row | SMILES | MIC [1] [µg/mL] | MIC [2] [µg/mL] | MIC [3] [µg/mL] | MIC [4] [µg/mL] | MIC [5] [µg/mL] | MIC [6] [µg/mL] | EC50 [7] [µg/mL] | Selectivity Index [8] | solubility [9] | MIC [10] [µg/mL] | MIC [11] [µg/mL] | MIC [12] [µg/mL] | MIC [13] [µg/mL] | MIC [14] [µg/mL] | Activity [15]
1 | CC(C)(C)c1cc(C(=O)Nc2cccc(C(=O)NCCN)c2)cc(C(C)(C)C)c1.Cl | 16 | 8 | 8 | 8 | 16 | 16 | 39 | 2.4 |  |  |  |  |  |  | 
2 | CN(C(=O)c1cc(C(C)(C)C)cc(C(C)(C)C)c1)c1ccc(C(=O)NCCN)cc1 |  |  |  |  |  |  |  | 0.3 |  |  |  |  |  |  | 
3 | CC(C)(C)c1cc(C(=O)NCc2ccc(C(=O)NCCNC(=N)N)cc2)cc(C(C)(C)C)c1.Cl | 8 | 8 | 8 | 2 | 16 | 16 | 52 | 6.5 | Insoluble |  |  |  |  |  | 
4 | CC(C)(C)c1cc(NC(=O)c2ccc(C(=O)NCCCNC(=N)N)cc2)cc(C(C)(C)C)c1.Cl | 4 | 8 | 4 | 2 | 8 | 8 | 42 | 10.5 |  | 4 | 8 | 8 | 8 | 16 | 
5 | CC(C)(C)c1cc(C(=O)Nc2ccccc2C(=O)NCCN)cc(C(C)(C)C)c1.Cl | 8 | 8 | 4 | 4 | 16 | 64 | 29 | 3.6 |  | 8 | 8 | 16 | > 64 | 32 | 
6 | CC(C)(C)c1cc(C(=O)Nc2cccc(C(=O)NCCCNC(=N)N)c2)cc(C(C)(C)C)c1.Cl | 4 | 8 | 4 | 4 | 8 | 16 | 59 | 14.8 |  |  |  |  |  |  | Dose-dependent effect
7 | CC(C)(C)c1cc(NC(=O)c2ccc(C(=O)NCCNC(=N)N)cc2)cc(C(C)(C)C)c1.Cl | 4 | 4 | 4 | 2 | 8 | 16 | 44 | 11 |  | 4 | 8 | 8 | 8 | 16 | 
8 | CN(C)CCNC(=O)c1ccc(NC(=O)c2cc(C(C)(C)C)cc(C(C)(C)C)c2)cc1.Cl | 16 | 8 | 8 | 4 | 32 | > 128 | > 16 | > 1 |  |  |  |  |  |  | 
9 | CC(C)(C)c1cc(C(=O)Nc2ccccc2C(=O)NCCCNC(=N)N)cc(C(C)(C)C)c1.Cl | 4 | 2 | 2 | 1 | 8 | 32 | 39 | 9.8 |  |  |  |  |  |  | 
10 | CC(C)(C)c1cc(C(=O)Nc2cc3ccccc3cc2C(=O)NCCN)cc(C(C)(C)C)c1.Cl | 2 | 8 | 4 | 2 | 8 | > 128 | 23 | 11.5 |  | 2 | 2 | 8 | > 64 | 64 | 
11 | CC(C)(C)c1cc(C(=O)Nc2ccc(C(=O)NCCNC(=N)N)cc2)cc(C(C)(C)C)c1.Cl | 4 | 4 | 4 | 2 | 8 | 16 | 38 | 9.5 |  | 4 | 8 | 8 | > 64 | 16 | Dose-dependent effect
12 | CN(C(=O)c1cc(C(C)(C)C)cc(C(C)(C)C)c1)c1ccc(C(=O)NCCNC(=N)N)cc1.Cl | 16 | 16 | 16 | 4 | 128 | 128 | 243 | 15.2 |  |  |  |  |  |  | 
13 | CN(C(=O)c1cc(C(C)(C)C)cc(C(C)(C)C)c1)c1ccc(C(=O)NCCCN)cc1.Cl | > 128 | > 128 | 128 | 64 | > 128 | > 128 | 172 | < 1.3 |  |  |  |  |  |  | 
14 | CC(C)(C)c1cc(C(=O)Nc2cccc(C(=O)NCCCN)c2)cc(C(C)(C)C)c1.Cl | 8 | 8 | 8 | 4 | 16 | 16 | 32 | 4 |  |  |  |  |  |  | 
15 | CC(C)(C)c1cc(NC(=O)c2ccc(C(=O)NCCCN)cc2)cc(C(C)(C)C)c1.Cl | 8 | 8 | 8 | 4 | 8 | 16 | 28 | 3.5 |  |  |  |  |  |  | 
16 | CC(C)(C)c1cc(C(=O)Nc2ccc(C(=O)NCCN)cc2)cc(C(C)(C)C)c1.Cl | 8 | 8 | 4 | 4 | 8 | 16 | 28 | 3.5 |  | 8 | 16 | 8 | 16 | 16 | 
17 | CC(C)(C)c1cc(C(=O)Nc2ccc(C(=O)NCCCN)cc2)cc(C(C)(C)C)c1.Cl | 8 | 8 | 4 | 4 | 8 | 32 | 31 | 3.9 |  |  |  |  |  |  | 
18 | CN(C)CCOC(=O)c1ccc(NC(=O)c2cc(C(C)(C)C)cc(C(C)(C)C)c2)cc1.Cl | 8 | 8 | 4 | 4 | > 128 | > 128 | 28 | 3.5 |  |  |  |  |  |  | 
19 | CC(C)(C)c1cc(C(=O)Nc2cc3ccccc3cc2C(=O)NCCNC(=N)N)cc(C(C)(C)C)c1.Cl | 2 | 2 | 1 | 1 | 16 | 64 | > 16 | > 8 |  | 4 | 8 | 16 | > 64 | 32 | 
20 | CC(C)(C)c1cc(NC(=O)c2ccc(C(=O)NCCN)cc2)cc(C(C)(C)C)c1.Cl | 8 | 8 | 4 | 8 | 8 | 16 | 21 | 2.6 |  |  |  |  |  |  | 
21 | CC(C)(C)c1cc(C(=O)Nc2ccc(C(=O)NCCCNC(=N)N)cc2)cc(C(C)(C)C)c1.Cl | 4 | 4 | 4 | 2 | 8 | 16 | 62 | 15.5 |  |  |  |  |  |  | 
22 | CC(C)(C)c1cc(C(=O)Nc2ccccc2C(=O)NCCCN)cc(C(C)(C)C)c1.Cl | 8 | 8 | 4 | 4 | 16 | 32 | 23 | 2.9 |  |  |  |  |  |  | Dose-dependent effect
